Screens: PubChem, several laboratories
Beta apoptosis: inhibitors of cytokine-induced beta cell apoptosis, primary screen, luminescence; INS-1E cytokine-induced death, ATP luminescence, 48 h; percent of positive-control rescue, neutral wells zero; protection from apoptosis, % (concentration not given with the values); 300,000 compounds, 0.8% hits; AID 435005, 2010;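 active = Every replicate reaches about 75%, or at least half do and their mean reaches it too, limit read from the data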;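 also: higher means more ATP so stronger rescue from cytokine killing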
CHOP UPR activ: activators of apoptotic CHOP UPR arm, primary screen, cell-based, CHO-CHOP luciferase reporter, luminescence, uHTS; activation, % at 10 µM; UPR activation; percent of tunicamycin response over DMSO baseline; 330,000 compounds, 0.34% hits;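 active = at 10 µM dose, activation of 40% or more, normalized to positive control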
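assay system = CHO CHOP reporter cells | amount = 500 CHO-CHOP cells per well | buffer or medium = F12 with 10% FBS | incubation = 16-18 h cell attachment, then 6 h compound exposure, 37 °C | detection = luminescence read with Steady-Glo | read-out = percent activation relative to tunicamycin control | controls = tunicamycin high control, DMSO low control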
CSC inhib: cancer stem cell viability inhibitors, primary screen, luminescence; inhibition, % at 7.5 µM; AID 2717, 2010; 300,000 compounds, 1.1% hits; cancer stem cell-like cells viability; in the data active = inhibition above about 75%; tested in HMLE shEcad cells
Mdm2-MdmX inh: inhibitors of human Mdm2-MdmX association, primary screen, cell-based, luminescence, split luciferase, SaOS-2, uHTS; Protein Mdm4 (Homo sapiens) + E3 ubiquitin-protein ligase Mdm2 (Homo sapiens), …; SaOS-2 split-luciferase Mdm2/MdmX complementation; inhibition, % at 8 µM; 330,000 compounds, 3% hits; AID 485346, 2010;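 active = inhibition of at least 50% at 8 µM in the primary screen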
Target sequence (O15151 whole entry, looked up): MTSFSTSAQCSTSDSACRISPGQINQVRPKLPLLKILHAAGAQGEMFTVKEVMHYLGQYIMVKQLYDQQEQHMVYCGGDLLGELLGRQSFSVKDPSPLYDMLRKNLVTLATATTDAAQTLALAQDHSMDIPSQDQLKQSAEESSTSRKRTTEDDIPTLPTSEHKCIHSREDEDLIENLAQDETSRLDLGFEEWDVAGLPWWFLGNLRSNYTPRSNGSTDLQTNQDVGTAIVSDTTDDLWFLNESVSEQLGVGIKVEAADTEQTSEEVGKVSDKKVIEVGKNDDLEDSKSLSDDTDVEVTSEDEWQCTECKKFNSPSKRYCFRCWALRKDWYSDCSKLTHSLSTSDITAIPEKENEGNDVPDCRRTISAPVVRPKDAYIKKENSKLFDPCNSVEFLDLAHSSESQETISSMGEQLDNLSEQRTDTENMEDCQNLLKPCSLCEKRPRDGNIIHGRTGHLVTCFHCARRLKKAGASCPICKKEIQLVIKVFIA
Target sequence (Q00987 whole entry, looked up): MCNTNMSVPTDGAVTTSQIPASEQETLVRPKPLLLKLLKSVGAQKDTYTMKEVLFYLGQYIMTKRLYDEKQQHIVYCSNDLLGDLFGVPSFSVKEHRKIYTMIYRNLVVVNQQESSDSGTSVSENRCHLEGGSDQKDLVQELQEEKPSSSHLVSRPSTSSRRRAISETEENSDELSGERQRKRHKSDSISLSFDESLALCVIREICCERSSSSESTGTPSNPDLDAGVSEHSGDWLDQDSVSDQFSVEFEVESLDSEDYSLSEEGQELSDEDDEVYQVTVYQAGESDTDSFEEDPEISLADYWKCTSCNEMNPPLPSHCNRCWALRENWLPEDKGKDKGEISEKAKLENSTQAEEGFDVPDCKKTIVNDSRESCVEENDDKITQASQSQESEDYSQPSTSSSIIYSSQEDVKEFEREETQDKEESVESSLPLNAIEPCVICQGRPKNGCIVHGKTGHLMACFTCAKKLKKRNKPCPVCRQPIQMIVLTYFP
SKKanGAS inh: S. pyogenes SKKanGAS growth inhibitors in kanamycin, primary screen, streptokinase expression inhibitor project, SKKanGAS strain, BacTiter-Glo luminescence | inhibition, % at 7.5 µM | 6 h | 300,000 compounds, 1.3% hits;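 active = mean replicate score, as percent of positive control median, at least 50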;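 also: strain carries kanamycin resistance gene driven by streptokinase promoter and grows in 40 µg/ml kanamycin; loss of luminescence reflects streptokinase promoter inhibition or plain growth inhibition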
UPR XBP1 act: activators of adaptive XBP1 UPR arm, primary screen, cell-based, CHO-XBP1 luciferase reporter, luminescence, uHTS. 330,000 compounds, 0.33% hits. AID 463104, 2010. IRE1-XBP1 UPR activation; percent of tunicamycin response, DMSO as zero. activation, % at 20 µM;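 active = versus positive control, 20 µM dose yields 30% or more activation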
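Material: CHO-XBP1 cells stably carrying IRE1-XBP1-driven luciferase reporter | Medium: F12 with 10% serum | Compound dosing: 20 µM single concentration, DMSO 1% | Incubation: Overnight seeding at 37 °C, 6 h compound treatment at 37 °C | Detection: Steady-Glo luminescence read | Read-out basis: % activation of reporter signal versus tunicamycin and DMSO controls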
Mdm2-MdmX conf: Mdm2-MdmX complex disruptors, retested hits, confirmation, luminescence, single concentration. 10,000 compounds, 55% hits. inhibition, % at 8 µM. Mdm2-MdmX binding, luminescent assay. AID 489028, 2010. shares compounds with Mdm2-MdmX inh; in the data active = inhibition above about 40%
Full FLuc ctr: full-length luciferase signal inhibition, confirmation, counter-screen for Mdm2/MdmX interaction inhibitor project, cell-based, single concentration, SaOS-2 | inhibition, % at 8 µM | 6,200 compounds, 77% hits | shares compounds with Mdm2-MdmX inh | SaOS-2 full-length luciferase counterscreen, luminescence;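 active = mean inhibition at 8 µM reaching about 37%, which flags the compound as non-specific, limit read from the data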;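 also: p53-null SaOS-2 cells with luciferase driven by a doxycycline-inducible promoter; compound on cells about two nights before reading with doxycycline added after day one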
Hits are given with their value; 0 = inactive; - = not tested or not shown. An excerpt weighted towards active compounds, which were near 4.8% of everything screened.

SMILES | Beta apoptosis | CHOP UPR activ | CSC inhib | Mdm2-MdmX inh | SKKanGAS inh | UPR XBP1 act | Mdm2-MdmX conf | others
CC(=O)c1cccc(N=Cc2c(O)ccc3ccccc23)c1 | 0 | 0 | 0 | 0 | 0 | 0 | -
Cc1ccc(N=c2oc3cc(O)ccc3cc2C(N)=O)cc1 | 0 | 0 | 0 | 84 | 0 | 0 | 53 | Full FLuc ctr=0
Cc1cc(-c2ccccc2)nc(SCc2ccc(C(=O)O)cc2)n1 | 0 | 0 | 0 | 0 | 0 | 0 | -
Cc1ccc(C23CC4CC(CC(CN)(C4)C2)C3)cc1 | - | - | - | - | 0 | - | -
NCC(=O)Nc1ccc(Cl)cc1C(=O)c1ccc[nH]1 | - | 0 | - | 64 | 0 | 0 | 66 | Full FLuc ctr=40
C=CCOC(=O)C1=C(C)NC(SCC(=O)Nc2ccc(C)c(Cl)c2)=C(C#N)C1c1ccco1 (stereo unspecified) | 0 | 0 | 0 | 63 | 0 | 0 | 51 | Full FLuc ctr=46
CCCC1NC(C(=O)O)Cc2c1[nH]c1ccccc21 (stereo unspecified) | 0 | 0 | 0 | 0 | 0 | 0 | -
C=CCC[C@@H](Cc1ccc(F)cc1)C(=O)OC[C@@H](NC(=O)[C@@H](CC=C)CC(=O)N[C@H](CO)Cc1ccccc1)C(C)(C)C | 0 | 0 | 0 | 0 | - | 0 | -
O=C1c2cccc3c([N+](=O)[O-])ccc(c23)C(=O)N1c1nccs1 | 0 | 0 | 79 | 92 | 0 | 0 | 90 | Full FLuc ctr=0
CCOC(=O)c1c(NC(=O)COc2cccc3c2CCN(CC)C3=O)sc2c1CCC2 | 0 | 0 | 0 | 59.9 | 0 | 0 | 0
CC1CC(C)CN(CCCNC(=O)c2ccc3c(c2)N(Cc2ccccc2)C(=O)c2ccccc2S3=O)C1 (stereo unspecified) | 0 | 0 | 0 | 64.2 | 0 | 0 | 40.8 | Full FLuc ctr=69.4
Cc1nc2sc(C(N)=O)c(N)c2c2c1CCCC2 | 0 | 0 | 0 | 87.0 | 0 | 0 | 88.7 | Full FLuc ctr=49.0
CC1CCN(Cc2c(O)ccc3c(=O)c(-c4nc5ccccc5s4)c(N)oc23)CC1 | 0 | 0 | - | 51 | 0 | 0 | 0
NC(=S)N/N=C1\CCOc2ccc(F)cc21 | 0 | 0 | 0 | 0 | 0 | 0 | -
N/C(CS(=O)(=O)c1ccccn1)=N\OC(=O)c1ccc(Cl)cc1 | 0 | 0 | 0 | 0 | 0 | 0 | -
O=C(O)c1cccc(NC(=S)NC(=O)c2ccncc2)c1 | 0 | 0 | 0 | 53 | 0 | 0 | 0
CCCCOc1ccc(-c2c(C#N)c(N)nc(SCC(N)=O)c2C#N)cc1 | 0 | 0 | 0 | 55 | 90 | 0 | 0
COC(=O)C1=C(C)N(Cc2ccccc2)C(=NCC(C)C)N[C@H]1c1cccc(F)c1 | 0 | 0 | - | 78.8 | - | 0 | 44.9 | Full FLuc ctr=45.4
COc1ccc(CN2C[C@H]3CCCN3c3cc(Br)ccc3S2(=O)=O)cc1 | - | 0 | - | 0 | - | 0 | -
O=C1C2C3C=CC(C3=C(c3ccccc3)c3ccccc3)C2C(=O)N1CCO (stereo unspecified) | 0 | 0 | 0 | 0 | 0 | 0 | -
CCNC(=O)N1CCN(CCCC(c2ccc(F)cc2)c2ccc(F)cc2)CC1 | 0 | 0 | 0 | 0 | - | 0 | -
COC(=O)CNC(=O)C1CCN(S(=O)(=O)c2cccc3nsnc23)CC1 | 0 | 0 | 0 | 0 | 0 | 0 | -
CC(C)C(CCNC1CCN(C)CC1)c1ccc(Cl)cc1 (stereo unspecified) | - | 0 | - | 76.5 | 0 | 0 | 55.8 | Full FLuc ctr=54.2
O=C(COc1ccccc1)OCc1cc(-c2ccco2)on1 | 0 | 0 | 0 | 0 | - | 0 | -
O=C1C=C(c2ccc3ncccc3c2)C[C@@H](c2ccc(F)cc2)C1 | 0 | 0 | 0 | 0 | - | 0 | -
SMILES | Beta apoptosis | CHOP UPR activ | CSC inhib | Mdm2-MdmX inh | SKKanGAS inh | UPR XBP1 act | Mdm2-MdmX conf | others
COc1cccc(-n2nnnc2S(C)(=O)=O)c1 | 0 | 0 | 0 | 78.7 | 0 | 0 | 100.2 | Full FLuc ctr=0
CC(=O)NC(c1cc(Cl)c2cccnc2c1O)C(C)C (stereo unspecified) | 103 | 0 | 0 | 66 | - | 0 | 43 | Full FLuc ctr=37
COCCCNC(=O)/C=C1\Sc2ccccc2N(Cc2ccccc2F)C1=O | 0 | 0 | 0 | 87.5 | 0 | 0 | 52.8 | Full FLuc ctr=37.9
COc1ccc(OC)c(C2CC(c3ccccc3)=NN2C(=S)Nc2ccccc2)c1 (stereo unspecified) | 0 | 0 | 0 | 72 | 0 | 0 | 58 | Full FLuc ctr=63
CCN(CC)C(=O)[C@H]1C[C@H](CC(=O)NCc2ccc(OC)c(OC)c2)C(=O)N2CCc3c([nH]c4cc(CCC(=O)N(C)C)ccc34)[C@]12C | - | 0 | - | 0 | - | 0 | -
COc1cc(/C=C/C(=O)OCC(=O)c2c(N)n(C)c(=O)n(C)c2=O)ccc1OC(F)F | 0 | 0 | 0 | 0 | 0 | 0 | -
Cc1cc(C)n(S(=O)(=O)c2cc(C(=O)O)c(Cl)cc2Cl)n1 | 0 | 0 | 0 | 0 | 0 | 0 | -
Cc1cc2c(=O)oc(-c3ccc(Br)cc3)nc2s1 | 0 | 0 | 0 | 0 | 0 | 0 | -
CCn1cc(C(=O)NCCC(C)C)c(=O)c2cc(F)c(N3CCN(C(=O)c4ccco4)CC3)cc21 | 0 | 0 | 0 | 54 | 0 | 0 | 42 | Full FLuc ctr=63
CCC(=O)Nc1sc(Cc2ccc3c(c2)OCO3)c(C)c1C(N)=O | 0 | 0 | 0 | 0 | 0 | 0 | -
CCOc1ccc(CNC(=O)C2CCN(c3nnc(C)c4c(C)n(-c5ccc(C)cc5)nc34)CC2)cc1 | 0 | 0 | 0 | 86.9 | 0 | 0 | 40.2 | Full FLuc ctr=39.8
CC(C)=CCC/C(C)=C/CNC(=O)CC1C[C@H](C(=O)N2CCOCC2)[C@@]2(C)c3[nH]c4ccccc4c3CCN2C1=O (stereo partly specified) | 0 | 0 | 0 | 0 | - | 0 | -
CCOC(=O)N1CCN(S(=O)(=O)c2ccc(C(=O)NNc3nc4c(C)cc(C)cc4s3)cc2)CC1 | 97 | 0 | 126 | 80 | 0 | 0 | 70 | Full FLuc ctr=48
CC(=O)OCC1=C(C(=O)O)N2C(=O)C(NC(=O)CC(C)c3ccccc3)C2SC1 (stereo unspecified) | 0 | 0 | - | 0 | - | 0 | -
CC1CCN(Cc2c(C(=O)N/N=C/c3ccccc3O)nnn2-c2nonc2N)CC1 | 95.4 | 0 | - | 68.7 | 0 | 0 | 79.9 | Full FLuc ctr=0
c1ccc(-c2sc3ccccc3c2-c2ccc(OCCN3CCCCC3)cc2)cc1 | 0 | 0 | 0 | 0 | - | 0 | -
